# Data reported in ChEMBL document CHEMBL6177914, “Human microbiome derived synthetic antimicrobial peptides with activity against Gram-negative, Gram-positive, and antibiotic resistant bacteria” (RSC Med Chem, 2025).
# Activity calls are given as the source filed them. The calls are words filed in the database; no cut-off is given here. Square brackets hold non-standard residues; d marks the D form. Peptide text beside a SMILES is read from it.
# Legend:
# Pseudomonas aeruginosa [1] = test: Bactericidal activity against Pseudomonas aeruginosa BAA 1744 assessed as inhibition of bacterial growth at MIC concentration incubated for 48 hrs by broth microdilution assay; assay type: functional, organism-based
# In short: (§1)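 From broth-microdilution wells showing no growth, 10 µL was spotted onto agar and incubated 48 h at 37 °C. Plates were inspected for colonies. Fidaxomicin at 1 µM served as control.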
# Staphylococcus aureus [2] = test: Antibacterial activity against Staphylococcus aureus ATCC 25923 assessed as reduction in colony forming units at MIC concentration measured after 2 hrs by time-kill kinetic analysis; assay type: functional
# In short: (§2)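 Samples (5 µL) taken at 0, 1, 2, 4, 6, 12, 18 and 24 h, tenfold diluted in 0.85% NaCl, and plated on TSA overnight at 37 °C for CFU counts. Two independent duplicates.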
# Staphylococcus aureus [3] = test: Antibacterial activity against Staphylococcus aureus ATCC 25923 assessed as reduction in bacterial growth at MIC concentration measured after 24 hrs by time-kill kinetic analysis; assay type: functional, organism-based; in short: as §2
# Staphylococcus aureus [4] = test: Bactericidal activity against methicillin resistant Staphylococcus aureus BAA 2313 assessed as inhibition of bacterial growth at MIC concentration incubated for 48 hrs by broth microdilution assay; assay type: functional, organism-based
# In short: (§3)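 Plates were incubated 48 h at 37 °C and examined for colonies. A fidaxomicin-treated culture at 1 µM served as the control.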
# Listeria monocytogenes [5] = test: Bactericidal activity against Listeria monocytogenes ATCC 15313 assessed as inhibition of bacterial growth at MIC concentration incubated for 48 hrs by broth microdilution assay; assay type: functional, organism-based; in short: as §1
# Listeria monocytogenes [6] = test: Antibacterial activity against Listeria monocytogenes ATCC 15313 assessed as inhibition of bacterial growth incubated for 24 hrs by absorbance based microplate reader analysis; assay type: functional; conditions: read-out: MIC100
# In short: (§4)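 Broth microdilution. A single colony was grown 24 h in its recommended broth, then diluted 1:10 000 in the same medium. Peptide serial dilutions were added from DMSO stock at 4 µL per 196 µL inoculated medium. Plates were incubated aerobically or anaerobically as each pathogen requires, at 37 °C for 24 h, and OD600 was read. Duplicate wells; assay repeated five times independently.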
# Enterococcus faecium [7] = test: Bactericidal activity against vancomycin resistant Enterococcus faecium BAA 2317 assessed as inhibition of bacterial growth at MIC concentration incubated for 48 hrs by broth microdilution assay; assay type: functional, organism-based; in short: as §3
# Clostridioides difficile [8] = test: Bactericidal activity against Clostridium difficile ATCC 43602 assessed as inhibition of bacterial growth at MIC concentration incubated for 48 hrs by broth microdilution assay; assay type: functional, organism-based; in short: as §1
# Escherichia coli [9] = test: Antibacterial activity against Escherichia coli ATCC 33694 assessed as inhibition of bacterial growth incubated for 24 hrs by absorbance based microplate reader analysis; assay type: functional; conditions: read-out: MIC100
# In short: (§5)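 Broth microdilution. An overnight single-colony culture in recommended broth was diluted 1:10 000, and peptide serial dilutions in DMSO were added (4 µL into 196 µL). Plates incubated 24 h at 37 °C, aerobic or anaerobic as required, then OD600 read. Inhibition was calculated against pathogen-only and blank wells.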
# Staphylococcus aureus [10] = test: Bactericidal activity against Staphylococcus aureus ATCC 25923 assessed as inhibition of bacterial growth at MIC concentration incubated for 48 hrs by broth microdilution assay; assay type: functional, organism-based; in short: as §1
# Salmonella enterica [11] = test: Bactericidal activity against Salmonella enterica ATCC 13314 assessed as inhibition of bacterial growth at MIC concentration incubated for 48 hrs by broth microdilution assay; assay type: functional, organism-based; in short: as §1
# Caco-2 [12] = test: Anti-inflammatory activity in human Caco-2 cells infected with Clostridium difficile ATCC 43602 assessed as reduction in IL-1beta level at MIC concentration by ELISA relative to control; assay type: functional; parameters: scale not given: the % may be the effect or the level left
# In short: (§6)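 Caco-2 cells grown in DMEM + 10% FBS, 37 °C, 5% CO2, to 90% confluence, then seeded 30 000 cells/well and held 24 h. C. difficile was grown overnight anaerobically in meat broth, washed in PBS, and 1 µL of 0.5 OD600 culture added per 300 µL medium. […] Cytokine in supernatant measured by ELISA; three independent replicates.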
# Salmonella enterica [13] = test: Antibacterial activity against Salmonella enterica ATCC 13314 assessed as inhibition of bacterial growth incubated for 24 hrs by absorbance based microplate reader analysis; assay type: functional; in short: as §5
# Pseudomonas aeruginosa [14] = test: Antibacterial activity against Pseudomonas aeruginosa BAA 1744 assessed as inhibition of bacterial growth incubated for 24 hrs by absorbance based microplate reader analysis; assay type: functional; in short: as §5
# Escherichia coli [15] = test: Bactericidal activity against Escherichia coli ATCC 33694 assessed as inhibition of bacterial growth at MIC concentration incubated for 48 hrs by broth microdilution assay; assay type: functional, organism-based; in short: as §1
# Staphylococcus aureus [16] = test: Antibacterial activity against Staphylococcus aureus ATCC 25923 assessed as reduction in surviving bacteria at MIC concentration measured after 12 hrs by time-kill kinetic analysis; assay type: functional; in short: as §2
# Staphylococcus aureus [17] = test: Induction of morphological changes in Staphylococcus aureus ATCC 25923 assessed as cell damage at MIC concentration by transmission electron microscopic analysis; assay type: functional, organism-based
# In short: (§7)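 Cells were pelleted at 4 °C, washed in 0.1 M PBS pH 7.2, and fixed overnight (4% formaldehyde, 1.25% glutaraldehyde, ruthenium red). Post-fixed in 1% OsO4, dehydrated through ethanol, embedded in epoxy resin and imaged by TEM.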
# Staphylococcus aureus [18] = test: Antibacterial activity against Staphylococcus aureus ATCC 25923 assessed as reduction in surviving bacteria at MIC concentration measured within 6 hrs by time-kill kinetic analysis; assay type: functional; in short: as §2
# Staphylococcus aureus [19] = test: Induction of morphological changes in Staphylococcus aureus ATCC 25923 assessed as extracellular protrusions by measuring fragments of lysed cell wall at MIC concentration by transmission electron microscopic analysis; assay type: functional, organism-based; in short: as §7
# Staphylococcus aureus [20] = test: Induction of morphological changes in Staphylococcus aureus ATCC 25923 assessed as appearance of detached fragments at MIC concentration by transmission electron microscopic analysis; assay type: functional, organism-based; in short: as §7
# Staphylococcus aureus [21] = test: Induction of morphological changes in Staphylococcus aureus ATCC 25923 assessed as leakage of intracellular content at MIC concentration by transmission electron microscopic analysis; assay type: functional, organism-based; in short: as §7
# [22] = Retention time of compound by RP-HPLC analysis; assay type: physicochemical
# In short: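 Analytical reversed-phase HPLC.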
# Enterococcus faecium [23] = test: Antibacterial activity against vancomycin resistant Enterococcus faecium BAA 2317 assessed as inhibition of bacterial growth incubated for 24 hrs by absorbance based microplate reader analysis; assay type: functional; conditions: for MIC: read-out: MIC100
# In short: as §4, with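 “read. MIC was the lowest concentration giving 100% growth inhibition.” for “read.”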
# Staphylococcus aureus [24] = test: Antibacterial activity against Staphylococcus aureus ATCC 25923 assessed as inhibition of bacterial growth incubated for 24 hrs by absorbance based microplate reader analysis; assay type: functional; conditions: read-out: MIC100; in short: as §4
# Staphylococcus aureus [25] = test: Antibacterial activity against methicillin resistant Staphylococcus aureus BAA 2313 assessed as inhibition of bacterial growth incubated for 24 hrs by absorbance based microplate reader analysis; assay type: functional; in short: as §4
# Staphylococcus aureus [26] = test: Induction of morphological changes in Staphylococcus aureus ATCC 25923 assessed as fragmentation of intracellular content at MIC concentration by transmission electron microscopic analysis; assay type: functional, organism-based; in short: as §7
# Staphylococcus aureus [27] = test: Induction of morphological changes in Staphylococcus aureus ATCC 25923 assessed as disintegration of cells at MIC concentration by transmission electron microscopic analysis; assay type: functional, organism-based; in short: as §7
# Caco-2 [28] = test: Anti-inflammatory activity in human Caco-2 cells infected with Clostridium difficile ATCC 43602 assessed as reduction in TNFalpha level at MIC concentration by ELISA relative to control; assay type: functional; parameters: scale not given: the % may be the effect or the level left; in short: as §6
# Staphylococcus aureus [29] = test: Induction of morphological changes in Staphylococcus aureus ATCC 25923 assessed as deformation of cells at MIC concentration by transmission electron microscopic analysis; assay type: functional, organism-based; in short: as §7
# Staphylococcus aureus [30] = test: Induction of morphological changes in Staphylococcus aureus ATCC 25923 assessed as cell wall lysis at MIC concentration by transmission electron microscopic analysis; assay type: functional, organism-based; in short: as §7
# Staphylococcus aureus [31] = test: Induction of morphological changes in Staphylococcus aureus ATCC 25923 assessed as detachment of pieces from cell wall at MIC concentration by transmission electron microscopic analysis; assay type: functional, organism-based; in short: as §7
# Clostridioides difficile [32] = test: Antibacterial activity against Clostridium difficile ATCC 43602 assessed as inhibition of bacterial growth incubated for 24 hrs by absorbance based microplate reader analysis; assay type: functional; conditions: read-out: MIC100
# Caco-2 [33] = test: Anti-inflammatory activity in human Caco-2 cells infected with Clostridium difficile ATCC 43602 assessed as reduction in IL-8 level at MIC concentration by ELISA relative to control; assay type: functional; parameters: scale not given: the % may be the effect or the level left; in short: as §6
Compound,Activity (Pseudomonas aeruginosa [1]),Activity (Staphylococcus aureus [2]) [log10CFU/ml],Activity (Staphylococcus aureus [3]),Activity (Staphylococcus aureus [4]),Activity (Listeria monocytogenes [5]),Activity (Enterococcus faecium [7]),Activity (Clostridioides difficile [8]),Activity (Staphylococcus aureus [10]),Activity (Salmonella enterica [11]),Activity (Salmonella enterica [13]),Activity (Escherichia coli [15]),Activity (Staphylococcus aureus [16]) [log10CFU/ml],Activity (Staphylococcus aureus [21]),Retention_time [22] [min],MIC (Enterococcus faecium [23]) [µM],also measured
CC[C@H](C)[C@H](NC(=O)CNC(=O)CNC(=O)[C@H](CO)NC(=O)[C@@H](NC(=O)[C@H](CCCCN)NC(=O)[C@H](CO)NC(=O)[C@H](CC(C)C)NC(=O)[C@H](CCC(=O)O)NC(=O)[C@@H](NC(=O)[C@H](CCC(=O)O)NC(=O)[C@H](CC(N)=O)NC(=O)[C@H](CC(C)C)NC(=O)[C@H](CCCCN)NC(=O)[C@H](CC(N)=O)NC(=O)[C@@H](N)CCSC)C(C)C)[C@@H](C)CC)C(=O)NCC(=O)N1CCC[C@H]1C(=O)N[C@@H](CC(C)C)C(=O)N[C@H](C(=O)N[C@H](C(=O)N1CCC[C@H]1C(=O)N[C@H](C(=O)N[C@@H](C)C(=O)N[C@@H](C)C(=O)N[C@H](C(=O)N[C@@H](CC(C)C)C(=O)NCC(=O)N[C@@H](Cc1ccccc1)C(=O)N[C@@H](CC(C)C)C(=O)N[C@@H](C)C(=O)N[C@H](C(=O)N[C@@H](CC(=O)O)C(=O)N[C@@H](C)C(=O)N[C@@H](Cc1c[nH]c2ccccc12)C(=O)N[C@@H](CC(N)=O)C(=O)N[C@@H](Cc1cnc[nH]1)C(=O)N[C@@H](C)C(=O)N[C@@H](CC(=O)O)C(=O)N[C@@H](CCC(=O)O)C(=O)N[C@@H](CC(C)C)C(=O)N[C@H](C(=O)N[C@@H](C)C(=O)NCC(=O)N[C@H](C(=O)N[C@@H](CCCCN)C(=O)N[C@@H](CCC(N)=O)C(=O)NCC(=O)N[C@@H](Cc1c[nH]c2ccccc12)C(=O)N[C@@H](CCC(=O)O)C(=O)N[C@@H](CCCNC(=N)N)C(=O)N[C@@H](CO)C(=O)O)C(C)C)C(C)C)[C@H](C)O)[C@@H](C)CC)C(C)C)[C@@H](C)CC)C(C)C,Active,2,Active,Active,Active,Active,Active,Active,Active,inactive,Active,5,–,–,–,MIC (Listeria monocytogenes [6]): 1.2 µM; MIC (Escherichia coli [9]): 7.5 µM; Activity (Caco-2 [12]): 91%; Activity (Pseudomonas aeruginosa [14]): inactive
CC[C@H](C)[C@@H]1NC(=O)CNC(=O)CNC(=O)[C@H](CO)NC(=O)[C@H]([C@@H](C)CC)NC(=O)[C@H](CCCCN)NC(=O)[C@H](CO)NC(=O)[C@H](CC(C)C)NC(=O)[C@@H](C(C)C)NC(=O)[C@@H]2CCCN2C(=O)[C@H]([C@@H](C)CC)NC(=O)[C@H](C(C)C)NC(=O)[C@H](CC(C)C)NC(=O)[C@@H]2CCCN2C(=O)CNC1=O (cyclo(LSKISGGIGPLVIP[dV])),Active,3,Active,Active,Active,Active,Active,Active,Active,inactive,Active,–,Active,17.76,1.5,Activity (Staphylococcus aureus [17]): Active; Activity (Staphylococcus aureus [18]): 5 log10CFU/ml; Activity (Staphylococcus aureus [19]): Active; Activity (Staphylococcus aureus [20]): Active
CC1(C)S[C@@H]2[C@H](NC(=O)[C@H](N)c3ccc(O)cc3)C(=O)N2[C@H]1C(=O)O [AMOXICILLIN],–,4,Active,–,–,–,–,–,–,–,–,5,–,–,35,MIC (Staphylococcus aureus [24]): 5 µM; MIC (Staphylococcus aureus [25]; read-out: MIC100): 35 µM
H-LSKISGGIGPLVIPV-NH2,Active,2,Active,Active,Active,Active,Active,Active,Active,inactive,Active,5,Active,14.51,–,Activity (Staphylococcus aureus [26]): Active; Activity (Staphylococcus aureus [27]): Active; Activity (Caco-2 [28]): 10%; Activity (Staphylococcus aureus [29]): Active; Activity (Staphylococcus aureus [30]): Active; MIC (Pseudomonas aeruginosa [14]; read-out: MIC100): 9.3 µM; Activity (Staphylococcus aureus [31]): Active; MIC (Clostridioides difficile [32]): 0.9 µM
H-SGGIGPLVIP-NH2,Active,–,–,Active,Active,Active,Active,Active,Active,inactive,Active,–,–,13.82,–,Activity (Caco-2 [33]): 6%; Activity (Staphylococcus aureus [25]): inactive; Activity (Enterococcus faecium [23]): inactive
